Autophagy mod = autophagy modulators in MEF cells, primary screen, imaging, high-content, MEF GFP-LC3 | MEF GFP-LC3 puncta imaging; test concentration mostly 10 µM | 0.98% of 190,000 active | calls only at 10 µM (by protocol);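 active means percentage of spot-positive cells more than 3 SD above its plate mean, without a fluorescence outlier flag or 80% toxicity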
L major viab = Leishmania major promastigote growth inhibition, primary screen; 9% of 200,000 active; Leishmania major promastigotes, resazurin fluorescence viability; AID 1063, 2008; inhibition, % at 10 µM; in the data active means inhibition above about 50%;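 further: promastigotes grown with compound for 44 hours at 28 °C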
CHOP inh = inhibitors of CHOP promoter induction, primary screen, cell-based, unfolded protein response, luciferase reporter. CHO-K1 CHOP-promoter luciferase, tunicamycin-induced, 15-18 h. inhibition, % at 10 µM. 3.8% of 220,000 active. AID 2732, 2010;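 active means compounds that reduced the stress-induced luciferase reporter signal by more than about 70% of percent inhibition, limit read from the data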
bCat nuc transl = modulators of beta-catenin nuclear translocation, primary screen, imaging, HeLa cells, immunofluorescence, high-content; nuclear translocation activity, % at 5 µM; 0.3% of 190,000 active; AID 1665, 2009;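 active means nuclear translocation activity above 50% at 5 µM, with a well cell count of 50 or more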;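 further: per-cell ratio of nuclear to cytoplasmic median beta-catenin stain intensity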
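System: Human HeLa cells, endogenous beta-catenin | Compound dosing: 5 µM primary, 0.02–20 µM confirmation | Timing: 24 h compound exposure at 37°C, 5% CO2 | Measured by: Fluorescence imaging of beta-catenin antibody stain plus DAPI | Read-out basis: % activation of per-cell nuclear versus cytoplasmic median beta-catenin signal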
Dynein cargo inh = inhibitors of GR-EGFP nuclear translocation, primary screen, dynein cargo transport inhibitor project, imaging, high-content, 3617.4 mouse cells | test concentration mostly 20 µM; stimulated with dexamethasone, 1 µM; stronger effect = lower value | z-score, hits read low | 0.47% of 220,000 active;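 active means plate z-score of nuclear minus cytoplasmic receptor signal below a set negative limit, without overly bright fluorescence or cell loss, cut at about -3.5 in these data, passing the limit was not always enough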;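 further: z-score of nuclear minus cytoplasmic ring GR-EGFP intensity difference per well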
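Schedule: 48 h induction, then 1 h compound, then 30 min agonist, 37 °C. Buffer or medium: tetracycline-free induction medium containing charcoal-stripped FBS. Reagent: 1.0 µM final dexamethasone stimulus. Evaluation: nuclear versus cytoplasmic GR-EGFP signal, averaged per well. Signal: high-content fluorescence imaging after fixation.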
MT stabilize HCS = microtubule stabilizers in HeLa cells, primary screen, imaging, high-content imaging. HeLa tubulin immunostaining HCS, 24 h; share of cells brighter than vehicle mean+2SD. % tubulin-high responders, % at 10 µM. 0.83% of 200,000 active. AID 2205, 2009;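 active means plate Z-score above 3 for both tubulin-high and condensed-nucleus cell shares, with cell loss under 80%, at 10 µM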;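 further: anti alpha tubulin signal scored within the nucleus-defined area of each cell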
Large screens that a line does not name were inactive. An excerpt weighted towards active compounds, which were near 12% of everything screened.

Cc1ccc(OCC(=O)N/N=C/c2cn(C)c3ccccc23)cc1	none (no result: Autophagy mod, L major viab, MT stabilize HCS)
COc1cc(C(c2c(C)[nH][nH]c2=O)c2c(C)[nH][nH]c2=O)cc(OC)c1OC	Autophagy mod active
CC1(C)CC(=O)C(C2C3=C(CC(C)(C)CC3=O)Oc3ccccc32)C(=O)C1 (centres undefined)	none (no result: Autophagy mod, L major viab, MT stabilize HCS)
COc1ccc(NC(=S)NC(NC(C)=O)C(Cl)(Cl)Cl)c([N+](=O)[O-])c1 (centres undefined)	none
Cc1cc(Cl)ccc1OCC(=O)NCCCn1ccnc1	none
Cc1ccc2cc(CN(CCN3CCCC3)C(=O)Nc3ccc(F)cc3)c(=O)[nH]c2c1C	L major viab 73
COc1ccc(-n2c3c(cc(C(=O)Nc4ccc5c(c4)C(=O)NC5=O)c2=O)C(=O)CCC3)cc1	none (no result: CHOP inh, bCat nuc transl)
COc1cccc(-c2noc(-c3ccc(Br)o3)n2)c1	none
C/C(Cn1nc([N+](=O)[O-])cc1C)=N\NC(=O)c1cccc(Br)c1	L major viab 86
COc1cccc(NC(=O)COC(=O)c2ccccc2C(=O)N2CCN(c3ccccc3)CC2)c1	none
CN1/C(=C\C(=O)CN2C(=O)NC3(CCCCCC3)C2=O)C(C)(C)c2ccccc21	L major viab 96 (no result: bCat nuc transl)
O=C(NCCOc1ccccc1Cl)C(=O)c1c[nH]c2ccccc12	none
O=C(N/N=C/c1cc(Br)ccc1O)c1ccncc1	none (no result: Autophagy mod, L major viab, MT stabilize HCS)
CCOC(=O)C1=C(c2ccccc2)Nc2ncnn2C1c1cc(OC)cc(OC)c1OC (centres undefined)	L major viab 91.7
Cc1cccc(C2c3[nH]c4ccccc4c3CCN2C(=O)c2cc(CC(C)C)nc(C)n2)n1 (centres undefined)	none
O=C(CSc1nc2ccccc2c(=O)n1-c1ccccc1)NCc1ccco1	L major viab 61
C=C(C)C1CC=C(C)/C(=N/NC(=O)c2ccc(NC(=O)CC)cc2)C1 (centres undefined)	L major viab 99
Cc1ccc(S(=O)(=O)N(CC(=O)Nc2ccc(Cl)c([N+](=O)[O-])c2)C2CCCCC2)cc1	CHOP inh 73
CC1CCN(c2ccc(N3C(=O)C4CCCCC4C3=O)cc2[N+](=O)[O-])CC1 (centres undefined)	none
COc1cccc(C(=O)N2N=C(c3cccc(OC)c3)CC2(O)C(F)(F)F)c1 (centres undefined)	none (no result: bCat nuc transl)
COc1cccc(/C=N\NC(=O)c2sc(N)nc2C)c1OC	none
O=C(/C=C/c1ccccc1Cl)NC(=S)Nc1ccccc1C(=O)NC1CCCCC1	L major viab 97.7
c1ccc(C(c2ccccc2)N2CCN(C(c3ccccn3)c3nnnn3C3CCCC3)CC2)cc1 (centres undefined)	L major viab 57
CN(C)c1nc(N)nc(CSc2nc3cc(Cl)ccc3o2)n1	CHOP inh 77
CCc1nc(N)c(C#N)c(-c2ccccc2OC)c1C	none
Cc1cccc(N2C(N)=NC(N)=NC23CCCCC3)c1	none
Cc1ccc(CNc2ncnc3c2cnn3-c2ccccc2)cc1	CHOP inh 95
Nc1nonc1C(=O)N/N=C/c1cc(Br)ccc1O	L major viab 99.2
CCOC1=C/C(=C/c2c(N)n3nc(-c4ccccc4)sc3nc2=O)C=CC1=O	none
COc1ccc(-c2noc(=O)n2CC(=O)N2CCC(Cc3ccccc3)CC2)cc1	L major viab 95.9
COc1ccccc1NC(=O)N1CCCC(c2nc3c(nnn3Cc3ccc(C)cc3)c(=O)[nH]2)C1 (centres undefined)	L major viab 52
O=C(NCCO)/C(=C/c1ccc2c(c1)OCO2)NC(=O)c1ccc(Br)cc1	Autophagy mod active
COc1cccc(NC(=S)N2CCN(C/C=C/c3ccccc3)CC2)c1	L major viab 95
c1ccc(COc2ccc(OCCCn3cncn3)cc2)cc1	none
O=C(CNc1cccc2ccccc12)N/N=C/c1ccc([N+](=O)[O-])cc1	CHOP inh 72
Cc1ccc(C(C)n2cc(C(=O)NCCN3CCN(C)CC3)nn2)cc1 (centres undefined)	L major viab 92
COC(=O)c1ccc2c(=O)n(CCCCCC(=O)O)c(=S)[nH]c2c1	CHOP inh 73
COc1ccc2c(c1)c1nc3ccccc3nc1n2Cc1ccc(OC(C)C)c(OC)c1	Autophagy mod active
O=C1CCCc2oc3ccc(O)cc3c21	none
CCOC(=O)Nc1ccc2nc(N3CCCCCC3)sc2c1	bCat nuc transl 84 (no result: Autophagy mod, L major viab, MT stabilize HCS)
Cc1nc2ccccc2c(=O)n1NC(=O)/C=C/c1ccccc1Cl	L major viab 69
c1csc(C(c2nnnn2C2CCCCC2)N2CCN(c3nc4ccccc4s3)CC2)c1 (centres undefined)	L major viab 93
O=C(/C=C/c1ccccc1)Nc1cc(S(=O)(=O)N2CCOCC2)ccc1N1CCCC1	none
CCOc1ccc(NCc2nnc(SCC(=O)Nc3nc(-c4ccccc4)cs3)n2-c2ccccc2)cc1	L major viab 95
CCOc1ccc(Br)cc1C(=O)Nc1ccc(C(=O)NCC(C)C)cc1	CHOP inh 82.6
COc1ccc(CCn2c(SCCN3CCCCC3)nc3ccccc3c2=O)cc1OC	L major viab 99.9
Cc1cc(N2CCN(c3nc(-c4ccc([N+](=O)[O-])cc4)cs3)CC2)c2ccccc2n1	CHOP inh 81.7
O=C(CN1CCNCC1)Nc1ccccc1Cl	none (no result: Autophagy mod)
COc1cc2c(C(=O)N3CCN(C)CC3)c(C)n(-c3ccccc3)c2cc1Br	none
CCOC(=O)c1ccccc1NS(=O)(=O)c1ccccc1	none
CCC(=O)NC(=S)Nc1cccc(-c2nc3ncccc3o2)c1	none
O=C(CNC(=S)N(Cc1ccccc1)Cc1ccccc1F)NCc1ccccc1	none
C=CCOC(=O)C(C#N)c1nc2ccccc2nc1N1CCN(c2ccccc2OCC)CC1 (centres undefined)	none
Cc1cc(C)nc(SCc2ccc(C(=O)N/N=C/c3ccccn3)cc2)n1	L major viab 91
COc1ccc2c(c1)c1nc3ccccc3nc1n2CCn1c(=O)oc2ccccc21	CHOP inh 95.2
Cn1c(=O)c2c(nc(CN3CCN(Cc4ccccc4)CC3)n2Cc2cccc(Cl)c2)n(C)c1=O	none (no result: CHOP inh)
CCOc1cc(CN2CCC(CO)(Cc3cccc(C(F)(F)F)c3)CC2)ccc1OC	L major viab 85
O=C(/C=C/c1ccccc1)NC(=S)NNC(=O)c1cccnc1	L major viab 55.5 (no result: bCat nuc transl)

High-throughput results (PubChem)
